Experimental data from different studies.
Protocols differ between the studies behind these lines.
Observed: metabolic stability
Matrix: liver microsomes

The compound remaining of `N#Cc1ccc(C[C@@H](NC(=O)Nc2ccc(F)cc2)C(=O)NCC2(c3ccc(OC(F)(F)F)cc3)CC2)cc1` is reported as > 80% (rat; 10 µM; 30 min; pH 7.4).
The compound remaining of `CC(C)NCC(O)COc1cccc2ccccc12` (stereo not shown) is reported as < 7% (male rat; 1 µM; 30 min).
The compound remaining of `Cc1ccc2c(c1)nc(CCc1cccc3cccnc13)n2-c1ccccc1` is reported as 0.05% (rat; 1.5 µM; 45 min).
`O=C(Nc1ccc(S(=O)(=O)N2CCC(Cl)CC2)cc1)c1ccc([N+](=O)[O-])o1` has a compound remaining of 0.02% (mouse; 1 µM; 1 h; pH 7.4).
For `N#Cc1ccc(C[C@@H](NC(=O)Nc2ccc([N+](=O)[O-])cc2)C(=O)NCC2(c3ccccc3)CC2)cc1`, the compound remaining was > 20% (rat; 10 µM; 30 min; pH 7.4).
For `CCCn1nc(C(=O)N2CCCCC2)c2c1CCC(NCCN1CCCCC1)C2` (stereo not shown), the compound remaining was 54% (mouse; 10 µM; 1 h).
The compound remaining of `Cc1ncsc1-c1ccc(CNC(=O)[C@@H]2C[C@@H](O)CN2C(=O)[C@@H](NC(=O)CCCCCCCCCCNC(=O)O[C@H]2C[C@@H](C)C=C3C=C[C@H](C)[C@H](CC[C@@H]4C[C@@H](O)CC(=O)O4)[C@H]32)C(C)(C)C)cc1` is reported as 8.23% (mouse; 1 µM; 15 min; pH 7.4).
With `Cc1ccc2c(c1)nc(/C=C/c1cccc3cccnc13)n2-c1ccccc1` the compound remaining was 75.4% (rat; 1.5 µM; 5 min).
For `CS(=O)(=O)c1ccc(-c2cnc(N)c(-c3ccc(C(F)(F)F)nc3)c2)cc1`, the compound remaining was > 99% (male CD-1 mouse; 1 µM; 30 min).
For `CCCn1nc(C(=O)N(C)C)c2c1CCC(NCc1ccc(F)cc1)C2` (stereo not shown), the compound remaining was < 25% (mouse; 10 µM; 1 h).
